Article PMC6594083 (Diabetes, Obesity & Metabolism, 2019)
Several values for one entry are separate records, joined by “and”; a condition that tells them apart may be missing. Equal values may be shown once. Read-outs that look alike come from different tables or passages of the source.

How the values were obtained:
Type in all cases: in vivo, human (Japanese patients)
[1] = tested on: Japanese patients with type 1 diabetes mellitus; conditions: Day 15; for Glycoalbumin, AMD (95% CI): adjusted mean difference to placebo; for Body weight, mean change from baseline / Glycoalbumin, mean change from baseline: mean ± SD
Method in brief: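 Glycoalbumin and body weight were taken as change from baseline to day 15. Differences from placebo came from an analysis of covariance with baseline as covariate, with 95% CI. Analysed in patients with day-14 pharmacodynamic data.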

[2] = tested on: Japanese patients with type 1 diabetes mellitus; assay: Safety: serum ketone levels; conditions: for Blood ketone body in patient with AE blood ketone body increased: person; for Mean (SD) change in total serum ketones: baseline until end of treatment
Method in brief: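 Total serum ketones, acetoacetic acid and 3-hydroxybutyric acid were measured at screening, predose on treatment days 1 (baseline), 2, 3, 14 and 15, and in the post-treatment period. Ketone increases were reported as adverse events.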

[3] = Pharmacokinetics of ipragliflozin; conditions: human, plasma, oral, AUC24h, day 14, mean ± SD
Method in brief: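 Patients were hospitalized days −2 to 3 and days 13 to 15. […] The analysis set was patients dosed with at least one drug-concentration sample.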

[4] = tested on: Japanese patients with type 1 diabetes mellitus; assay: Safety: treatment-emergent adverse events incl. hypoglycaemia
Method in brief: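 Self-monitored blood glucose was checked four times daily, before each meal and at bedtime. A value ≤70 mg/dL (≤3.89 mmol/L) was recorded as a hypoglycaemia adverse event. Adverse events were coded by MedDRA version 18.0 in all dosed patients.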

[5] = tested on: Japanese patients with type 1 diabetes mellitus; assay: Concomitant insulin daily dose; conditions: day 14
Method in brief: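 Japanese type 1 diabetes patients on insulin; randomized, double-blind, placebo-controlled. Insulin was adjusted by usual clinical practice on physician instruction, with a cut considered if self-monitored glucose fell below 80 mg/dL. Basal, bolus and total daily units recorded; change from baseline to day 14.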

OC[C@H]1O[C@@H](c2ccc(F)c(Cc3cc4ccccc4s3)c2)[C@H](O)[C@@H](O)[C@@H]1O [ipragliflozin]
Glycoalbumin, AMD (95% CI) ([1]; 25 mg/day): −2.17% and −2.17 (−3.84, −0.51) % | Body weight, mean change from baseline ([1]; 25 mg/day): -0.83 ± 0.48 kg | Glycoalbumin, mean change from baseline ([1]; 25 mg/day): −2.67 ± 2.30% | Glycoalbumin, AMD (95% CI) ([1]; 50 mg/day): −2.03% and −2.03 (−3.58, −0.48) % | Body weight, mean change from baseline ([1]; 50 mg/day): -1.18 ± 1.06 kg | Glycoalbumin, mean change from baseline ([1]; 50 mg/day): −2.53 ± 1.52% | Body weight, mean change from baseline ([1]; 100 mg/day): -0.94 ± 0.89 kg | Glycoalbumin, mean change from baseline ([1]; 100 mg/day): −2.95 ± 2.24% | Blood ketone body in patient with AE blood ketone body increased ([2]; 25 mg group, day 15, 24 hours postdose): 991 µmol/L | Mean (SD) change in total serum ketones ([2]; 25 mg/day): 173.38 (267.48) μmol/L | Blood ketone body in patient with AE blood ketone body increased ([2]; 50 mg group, day 15, 24 hours postdose): 968 µmol/L | Mean (SD) change in total serum ketones ([2]; 50 mg/day): 357.07 (294.41) μmol/L | Blood ketone body in patient with AE blood ketone body increased ([2]; 100 mg group, day 2, predose): 1200 µmol/L | Blood ketone body in patient with AE blood ketone body increased ([2]; 100 mg group, day 15, 24 hours postdose): 1770 µmol/L | Mean (SD) change in total serum ketones ([2]; 100 mg/day): 233.18 (387.35) μmol/L | AUC(0-t) ([3]; 25 mg/day, 25 mg/day): 2.51 ± 0.495 µg·h/mL | AUC(0-t) ([3]; 50 mg/day, 50 mg/day): 5.79 ± 1.13 µg·h/mL | Hypoglycaemia, Asymptomatic ([4]; 25 mg/day (n = 10)): 10 (100.0) patients (%) | Hypoglycaemia, Asymptomatic, number of events ([4]; 25 mg/day (n = 10)): 44 events | Hypoglycaemia, Documented symptomatic ([4]; 25 mg/day (n = 10)): 8 (80.0) patients (%) | Hypoglycaemia, Documented symptomatic, number of events ([4]; 25 mg/day (n = 10)): 58 events | Hypoglycaemia, Drug‐related ([4]; 25 mg/day (n = 10)): 10 (100.0) patients (%) | Hypoglycaemia, Drug‐related, number of events ([4]; 25 mg/day (n = 10)): 83 events | Hypoglycaemia, Major ([4]; 25 mg/day (n = 10)): 0 patients (%) | Hypoglycaemia, Mild, number of events ([4]; 25 mg/day (n = 10)): 102 events | Hypoglycaemia, Moderate ([4]; 25 mg/day (n = 10)): 1 (10.0) patients (%) | Hypoglycaemia, Moderate, number of events ([4]; 25 mg/day (n = 10)): 1 events | Hypoglycaemia, Probable symptomatic ([4]; 25 mg/day (n = 10)): 0 patients (%) | Hypoglycaemia, Relative ([4]; 25 mg/day (n = 10)): 1 (10.0) patients (%) | Hypoglycaemia, Relative, number of events ([4]; 25 mg/day (n = 10)): 1 events | Hypoglycaemia, Serious ([4]; 25 mg/day (n = 10)): 0 patients (%) | Hypoglycaemia, Severe ([4]; 25 mg/day (n = 10)): 0 patients (%) | TEAE Beta 2 microglobulin increased ([4]; 25 mg/day (n = 10)): 1 (10.0) patients (%) | TEAE Blood bilirubin increased ([4]; 25 mg/day (n = 10)): 1 (10.0) patients (%) | TEAE Blood ketone body increased ([4]; 25 mg/day (n = 10)): 1 (10.0) patients (%) | TEAE Constipation ([4]; 25 mg/day (n = 10)): 0 patients (%) | TEAE Decreased appetite ([4]; 25 mg/day (n = 10)): 0 patients (%) | TEAE Gastroenteritis ([4]; 25 mg/day (n = 10)): 1 (10.0) patients (%) | TEAE Headache ([4]; 25 mg/day (n = 10)): 0 patients (%) | TEAE Hemorrhoidal hemorrhage ([4]; 25 mg/day (n = 10)): 0 patients (%) | TEAE Hyperglycaemia ([4]; 25 mg/day (n = 10)): 0 patients (%) | TEAE Hypoglycaemia ([4]; 25 mg/day (n = 10)): 10 (100.0) patients (%) | TEAE Hypoglycaemia, number of events ([4]; 25 mg/day (n = 10)): 103 events | TEAE Nasopharyngitis ([4]; 25 mg/day (n = 10)): 1 (10.0) patients (%) | TEAE Overall ([4]; 25 mg/day (n = 10)): 10 (100.0) patients (%) | TEAE Papule ([4]; 25 mg/day (n = 10)): 0 patients (%) | TEAE Pollakiuria ([4]; 25 mg/day (n = 10)): 0 patients (%) | TEAE Pyrexia ([4]; 25 mg/day (n = 10)): 0 patients (%) | TEAE Upper respiratory tract infection ([4]; 25 mg/day (n = 10)): 0 patients (%) | TEAE Urine ketone body present ([4]; 25 mg/day (n = 10)): 0 patients (%) | TEAE Vomiting ([4]; 25 mg/day (n = 10)): 0 patients (%) | Hypoglycaemia, Asymptomatic ([4]; 50 mg/day (n = 12)): 9 (75.0) patients (%) | Hypoglycaemia, Asymptomatic, number of events ([4]; 50 mg/day (n = 12)): 34 events | Hypoglycaemia, Documented symptomatic ([4]; 50 mg/day (n = 12)): 11 (91.7) patients (%) | Hypoglycaemia, Documented symptomatic, number of events ([4]; 50 mg/day (n = 12)): 96 events | Hypoglycaemia, Drug‐related ([4]; 50 mg/day (n = 12)): 12 (100.0) patients (%) | Hypoglycaemia, Drug‐related, number of events ([4]; 50 mg/day (n = 12)): 122 events | Hypoglycaemia, Major ([4]; 50 mg/day (n = 12)): 0 patients (%) | Hypoglycaemia, Mild, number of events ([4]; 50 mg/day (n = 12)): 141 events | Hypoglycaemia, Moderate ([4]; 50 mg/day (n = 12)): 1 (8.3) patients (%) | Hypoglycaemia, Moderate, number of events ([4]; 50 mg/day (n = 12)): 3 events | Hypoglycaemia, Probable symptomatic ([4]; 50 mg/day (n = 12)): 3 (25.0) patients (%) | Hypoglycaemia, Probable symptomatic, number of events ([4]; 50 mg/day (n = 12)): 3 events | Hypoglycaemia, Relative ([4]; 50 mg/day (n = 12)): 4 (33.3) patients (%) | Hypoglycaemia, Relative, number of events ([4]; 50 mg/day (n = 12)): 11 events | Hypoglycaemia, Serious ([4]; 50 mg/day (n = 12)): 0 patients (%) | Hypoglycaemia, Severe ([4]; 50 mg/day (n = 12)): 0 patients (%) | TEAE Beta 2 microglobulin increased ([4]; 50 mg/day (n = 12)): 0 patients (%) | TEAE Blood bilirubin increased ([4]; 50 mg/day (n = 12)): 0 patients (%) | TEAE Blood ketone body increased ([4]; 50 mg/day (n = 12)): 1 (8.3) patients (%) | TEAE Constipation ([4]; 50 mg/day (n = 12)): 1 (8.3) patients (%) | TEAE Decreased appetite ([4]; 50 mg/day (n = 12)): 1 (8.3) patients (%) | TEAE Gastroenteritis ([4]; 50 mg/day (n = 12)): 0 patients (%) | TEAE Headache ([4]; 50 mg/day (n = 12)): 0 patients (%) | TEAE Hemorrhoidal hemorrhage ([4]; 50 mg/day (n = 12)): 0 patients (%) | TEAE Hyperglycaemia ([4]; 50 mg/day (n = 12)): 1 (8.3) patients (%) | TEAE Hypoglycaemia ([4]; 50 mg/day (n = 12)): 12 (100.0) patients (%) | TEAE Hypoglycaemia, number of events ([4]; 50 mg/day (n = 12)): 144 events | TEAE Nasopharyngitis ([4]; 50 mg/day (n = 12)): 1 (8.3) patients (%) | TEAE Overall ([4]; 50 mg/day (n = 12)): 12 (100.0) patients (%) | TEAE Papule ([4]; 50 mg/day (n = 12)): 1 (8.3) patients (%) | TEAE Pollakiuria ([4]; 50 mg/day (n = 12)): 1 (8.3) patients (%) | TEAE Pyrexia ([4]; 50 mg/day (n = 12)): 1 (8.3) patients (%) | TEAE Upper respiratory tract infection ([4]; 50 mg/day (n = 12)): 0 patients (%) | TEAE Urine ketone body present ([4]; 50 mg/day (n = 12)): 1 (8.3) patients (%) | TEAE Vomiting ([4]; 50 mg/day (n = 12)): 1 (8.3) patients (%) | Hypoglycaemia, Asymptomatic ([4]; 100 mg/day (n = 10)): 9 (90.0) patients (%) | Hypoglycaemia, Asymptomatic, number of events ([4]; 100 mg/day (n = 10)): 60 events | Hypoglycaemia, Documented symptomatic ([4]; 100 mg/day (n = 10)): 7 (70.0) patients (%) | Hypoglycaemia, Documented symptomatic, number of events ([4]; 100 mg/day (n = 10)): 25 events | Hypoglycaemia, Drug‐related ([4]; 100 mg/day (n = 10)): 9 (90.0) patients (%) | Hypoglycaemia, Drug‐related, number of events ([4]; 100 mg/day (n = 10)): 77 events | Hypoglycaemia, Major ([4]; 100 mg/day (n = 10)): 0 patients (%) | Hypoglycaemia, Mild, number of events ([4]; 100 mg/day (n = 10)): 85 events | Hypoglycaemia, Moderate ([4]; 100 mg/day (n = 10)): 0 patients (%) | Hypoglycaemia, Probable symptomatic ([4]; 100 mg/day (n = 10)): 0 patients (%) | Hypoglycaemia, Relative ([4]; 100 mg/day (n = 10)): 0 patients (%) | Hypoglycaemia, Serious ([4]; 100 mg/day (n = 10)): 0 patients (%) | Hypoglycaemia, Severe ([4]; 100 mg/day (n = 10)): 0 patients (%) | TEAE Beta 2 microglobulin increased ([4]; 100 mg/day (n = 10)): 0 patients (%) | TEAE Blood bilirubin increased ([4]; 100 mg/day (n = 10)): 0 patients (%) | TEAE Blood ketone body increased ([4]; 100 mg/day (n = 10)): 2 (20.0) patients (%) | TEAE Constipation ([4]; 100 mg/day (n = 10)): 0 patients (%) | TEAE Decreased appetite ([4]; 100 mg/day (n = 10)): 0 patients (%) | TEAE Gastroenteritis ([4]; 100 mg/day (n = 10)): 0 patients (%) | TEAE Headache ([4]; 100 mg/day (n = 10)): 0 patients (%) | TEAE Hemorrhoidal hemorrhage ([4]; 100 mg/day (n = 10)): 0 patients (%) | TEAE Hyperglycaemia ([4]; 100 mg/day (n = 10)): 0 patients (%) | TEAE Hypoglycaemia ([4]; 100 mg/day (n = 10)): 9 (90.0) patients (%) | TEAE Hypoglycaemia, number of events ([4]; 100 mg/day (n = 10)): 85 events | TEAE Nasopharyngitis ([4]; 100 mg/day (n = 10)): 0 patients (%) | TEAE Overall ([4]; 100 mg/day (n = 10)): 9 (90.0) patients (%) | TEAE Papule ([4]; 100 mg/day (n = 10)): 0 patients (%) | TEAE Pollakiuria ([4]; 100 mg/day (n = 10)): 0 patients (%) | TEAE Pyrexia ([4]; 100 mg/day (n = 10)): 0 patients (%) | TEAE Upper respiratory tract infection ([4]; 100 mg/day (n = 10)): 1 (10.0) patients (%) | TEAE Urine ketone body present ([4]; 100 mg/day (n = 10)): 1 (10.0) patients (%) | TEAE Vomiting ([4]; 100 mg/day (n = 10)): 0 patients (%) | Deaths, serious TEAEs, TEAEs leading to discontinuation ([4]; 25, 50, 100 mg/day for 14 days): no deaths, other serious TEAEs, or TEAEs leading to discontinuation | Ketoacidosis ([4]; 25, 50, 100 mg/day for 14 days): no ketoacidosis was observed | Total daily insulin dose, % change from baseline (SD) ([5]; 25 mg/day): −14.77 ± 14.04% | Total daily insulin dose, % change from baseline (SD) ([5]; 50 mg/day): −18.40 ± 12.49% | Total daily insulin dose, % change from baseline (SD) ([5]; 100 mg/day): −19.25 ± 16.77%
